# Target: Multidrug resistance-associated protein 1 (Homo sapiens, UniProt P33527)
# Test: Inhibition of MRP1 in human 2008/MRP1 cells assessed as potentiation of doxorubicin-induced cytotoxicity by measuring cell survival at 2 uM after 5 days by MTS assay relative to control
# Format: cell-based
# Conditions: 120 h
# Method in brief: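 2008/MRP1 cells (retroviral human MRP1 transfectant; RPMI 1640, 10% FBS) at 4,000 per well, with 100 nM doxorubicin plus crude, unpurified click products in DMSO: 2 µM in the primary screen, 1 µM in the secondary. Incubated 5 days at 37 °C. MTS/PMS added for 2 h at 37 °C, absorbance read at 490 nm. % survival is relative to wells without DOX or product. Run in triplicate, at least three experiments.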
# Chain of Multidrug resistance-associated protein 1 (P33527 whole entry): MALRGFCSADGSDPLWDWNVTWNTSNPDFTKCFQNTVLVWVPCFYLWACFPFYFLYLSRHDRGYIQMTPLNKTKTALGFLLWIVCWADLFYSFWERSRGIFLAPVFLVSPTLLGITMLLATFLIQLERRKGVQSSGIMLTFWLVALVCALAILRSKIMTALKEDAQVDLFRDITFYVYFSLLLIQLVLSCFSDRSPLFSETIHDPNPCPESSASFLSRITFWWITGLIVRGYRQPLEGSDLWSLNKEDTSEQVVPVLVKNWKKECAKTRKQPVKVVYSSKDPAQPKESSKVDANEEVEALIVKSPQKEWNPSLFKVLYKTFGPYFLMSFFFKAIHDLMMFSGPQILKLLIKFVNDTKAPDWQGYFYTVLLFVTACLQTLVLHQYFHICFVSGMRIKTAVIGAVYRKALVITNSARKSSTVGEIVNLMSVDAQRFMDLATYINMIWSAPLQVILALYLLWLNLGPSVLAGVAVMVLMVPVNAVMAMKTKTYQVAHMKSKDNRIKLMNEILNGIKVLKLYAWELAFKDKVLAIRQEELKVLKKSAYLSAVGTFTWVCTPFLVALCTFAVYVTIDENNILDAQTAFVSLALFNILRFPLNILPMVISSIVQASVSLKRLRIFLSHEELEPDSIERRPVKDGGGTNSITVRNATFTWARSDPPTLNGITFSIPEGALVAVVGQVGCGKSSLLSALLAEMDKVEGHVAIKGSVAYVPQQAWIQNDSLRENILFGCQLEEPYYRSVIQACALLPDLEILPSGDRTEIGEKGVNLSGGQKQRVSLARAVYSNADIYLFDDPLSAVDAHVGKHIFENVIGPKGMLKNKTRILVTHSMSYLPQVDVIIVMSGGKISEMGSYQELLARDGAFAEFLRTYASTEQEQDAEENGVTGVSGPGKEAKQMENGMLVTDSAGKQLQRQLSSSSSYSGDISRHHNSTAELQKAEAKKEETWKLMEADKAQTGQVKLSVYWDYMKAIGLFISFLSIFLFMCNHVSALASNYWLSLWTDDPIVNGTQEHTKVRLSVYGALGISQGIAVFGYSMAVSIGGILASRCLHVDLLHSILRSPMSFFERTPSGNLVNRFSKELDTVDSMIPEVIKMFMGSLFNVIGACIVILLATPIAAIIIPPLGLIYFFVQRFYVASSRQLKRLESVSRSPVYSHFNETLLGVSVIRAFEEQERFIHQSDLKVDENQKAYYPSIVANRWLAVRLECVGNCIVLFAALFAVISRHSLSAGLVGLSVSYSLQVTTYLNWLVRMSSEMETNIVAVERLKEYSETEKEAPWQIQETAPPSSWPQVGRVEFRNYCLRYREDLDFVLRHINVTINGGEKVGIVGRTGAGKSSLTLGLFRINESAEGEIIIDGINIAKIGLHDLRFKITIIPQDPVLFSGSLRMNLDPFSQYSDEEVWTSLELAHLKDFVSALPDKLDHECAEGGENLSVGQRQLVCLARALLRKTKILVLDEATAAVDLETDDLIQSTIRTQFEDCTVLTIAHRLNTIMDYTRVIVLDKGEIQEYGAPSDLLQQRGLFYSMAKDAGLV
row,Structure (SMILES),Survival [%]
1,O=c1cc(-c2ccccc2)oc2cc(OCCCc3cn(CCOCCOc4ccc(-c5oc6ccccc6c(=O)c5OCc5ccccc5)cc4)nn3)ccc12,51
2,COc1cccc(COc2c(-c3ccc(OCCOCCn4cc(CCCCOc5ccc(/C=C/C(=O)c6ccc(F)cc6O)cc5)nn4)cc3)oc3ccccc3c2=O)c1,75
3,O=C(/C=C/c1ccc(OCCCCc2cn(CCOCCOc3ccc4c(=O)cc(-c5ccccc5)oc4c3)nn2)cc1)c1ccc(F)cc1O,64
4,O=c1cc(-c2ccc(OCCOCCn3cc(-c4cccc(-c5cn(CCOCCOc6ccc(-c7cc(=O)c8ccccc8o7)cc6)nn5)c4)nn3)cc2)oc2ccccc12,79
5,O=c1c(OCc2ccccc2)c(-c2ccc(OCCOCCOCCn3cc(CN4CCN(Cc5cn(CCOCCOCCOc6ccc(-c7oc8ccccc8c(=O)c7OCc7ccccc7)cc6)nn5)CC4)nn3)cc2)oc2ccccc12,96
6,Cc1ccc2oc(-c3ccc(OCCCCc4cn(CCOCCOc5cccc(-c6oc7ccccc7c(=O)c6OCc6ccccc6)c5)nn4)cc3)cc(=O)c2c1,55
7,O=c1cc(-c2ccccc2)oc2cc(OCCn3cc(-c4cccc(-c5cn(CCOc6ccc7occ(-c8ccccc8)c(=O)c7c6)nn5)c4)nn3)ccc12,90
8,Cc1ccc(O)c(C(=O)/C=C/c2ccc(OCCCCc3cn(CCOCCOCCOc4ccc(-c5cc(=O)c6ccccc6o5)cc4)nn3)cc2)c1,70
9,CCc1ccc(O)c(C(=O)/C=C/c2ccc(OCCCCc3cn(CCOCCOCCOc4ccc(-c5cc(=O)c6ccccc6o5)cc4)nn3)cc2)c1,60
10,O=c1cc(-c2ccccc2)oc2cc(OCCOCc3cn(CCOCCOCCOc4ccc(-c5cc(=O)c6cc(F)ccc6o5)cc4)nn3)ccc12,53
11,Cc1ccc2oc(-c3ccc(OCCOCCOCCn4cc(CN(CCOc5ccc6c(=O)cc(-c7ccccc7)oc6c5)Cc5ccccc5)nn4)cc3)cc(=O)c2c1,53
12,O=c1cc(-c2ccccc2)oc2cc(OCCOCCn3cc(CN4CCN(Cc5cn(CCOCCOc6ccc7oc(-c8ccccc8)cc(=O)c7c6)nn5)CC4)nn3)ccc12,99
13,O=c1c(OCc2ccccc2)c(-c2ccc(OCCOCCn3cc(-c4ccc(-c5cn(CCOCCOc6ccc(-c7oc8ccccc8c(=O)c7OCc7ccccc7)cc6)nn5)cc4)nn3)cc2)oc2ccccc12,82
14,O=c1cc(-c2ccc(OCCOCCn3cc(-c4ccc(-c5cn(CCOCCOc6ccc(-c7cc(=O)c8ccccc8o7)cc6)nn5)cc4)nn3)cc2)oc2ccccc12,81
15,CN(CCN(C)Cc1cn(CCOCCOc2ccc(-c3oc4ccccc4c(=O)c3OCc3ccccc3)cc2)nn1)Cc1cn(CCOCCOc2ccc(-c3oc4ccccc4c(=O)c3OCc3ccccc3)cc2)nn1,76
16,O=c1cc(-c2ccccc2)oc2cc(OCCN(Cc3ccccc3)Cc3cn(CCOCCOCCOc4ccc(-c5oc6ccccc6c(=O)c5OCc5ccccc5)cc4)nn3)ccc12,65
17,O=c1c(OCc2ccccc2)c(-c2cccc(OCCOCCn3cc(-c4ccc(-c5cn(CCOCCOc6cccc(-c7oc8ccccc8c(=O)c7OCc7ccccc7)c6)nn5)cc4)nn3)c2)oc2ccccc12,82
18,COCOc1cc(OCc2ccccc2)c2c(=O)cc(-c3ccc(OCCCc4cn(CCOCCOc5ccc(-c6cc(=O)c7cc(F)ccc7o6)cc5)nn4)cc3)oc2c1,63
19,O=c1cc(-c2ccc(OCCCc3cn(CCOc4cccc5c(=O)cc(-c6ccccc6)oc45)nn3)cc2)oc2ccc(F)cc12,89
20,O=c1cc(-c2ccc(OCCCc3cn(CCOCCOc4ccc(-c5cc(=O)c6cc(F)ccc6o5)cc4)nn3)cc2)oc2ccc(F)cc12,74
21,COc1cccc(COc2c(-c3ccc(OCCOCCn4cc(CCCOc5ccc(-c6cc(=O)c7ccccc7o6)cc5)nn4)cc3)oc3ccccc3c2=O)c1,68

row,Structure (SMILES),Survival [%]
1,O=c1cc(-c2ccccc2)oc2cc(OCCCc3cn(CCOCCOCCOc4ccc5c(=O)cc(-c6ccccc6)oc5c4)nn3)ccc12,57
2,COCOc1cc(OCc2ccccc2)c2c(=O)cc(-c3ccc(OCCCc4cn(CCOCCOc5ccc6c(=O)cc(-c7ccccc7)oc6c5)nn4)cc3)oc2c1,54
3,O=c1cc(-c2ccc(OCCCc3cn(CCOCCOc4ccc(-c5oc6ccccc6c(=O)c5OCc5ccccc5)cc4)nn3)cc2)oc2cc(F)ccc12,60
4,O=c1cc(-c2ccc(OCCCc3cn(CCOCCOc4ccc(-c5oc6ccccc6c(=O)c5OCc5ccccc5)cc4)nn3)cc2)oc2ccccc12,50
5,COc1cccc(COc2c(-c3ccc(OCCOCCn4cc(-c5cccc(-c6cn(CCOCCOc7ccc(-c8oc9ccccc9c(=O)c8OCc8cccc(OC)c8)cc7)nn6)c5)nn4)cc3)oc3ccccc3c2=O)c1,82
6,C#CCCCCOc1ccc(/C=C/C(=O)c2cc(C)ccc2O)cc1,100
7,[N-]=[N+]=NCCOCCOc1ccc(-c2cc(=O)c3cc(F)ccc3o2)cc1,90
8,O=C1c2ccccc2C(=O)N1CCc1cn(CCOCCOc2ccc(-c3oc4ccccc4c(=O)c3OCc3ccccc3)cc2)nn1,57
9,O=c1cc(-c2ccc(OCCOCCOCCn3cc(CN(Cc4cn(CCOCCOCCOc5ccc(-c6cc(=O)c7ccccc7o6)cc5)nn4)Cc4cn(CCOCCOCCOc5ccc(-c6cc(=O)c7ccccc7o6)cc5)nn4)nn3)cc2)oc2ccccc12,77
10,CCc1ccc(O)c(C(=O)/C=C/c2ccc(OCCCCc3cn(CCOCCOCCOc4ccc5c(=O)cc(-c6ccccc6)oc5c4)nn3)cc2)c1,79
11,O=c1cc(-c2ccc(OCCCc3cn(CCOc4cccc5c(=O)cc(-c6ccccc6)oc45)nn3)cc2)oc2ccccc12,69
12,O=C(/C=C/c1ccc(OCCCCc2cn(CCOCCOCCOc3ccc(-c4cc(=O)c5ccccc5o4)cc3)nn2)cc1)c1ccc(F)cc1O,55
13,COc1cccc(COc2c(-c3ccc(OCCCCc4cn(CCOCCOc5cccc(-c6oc7ccccc7c(=O)c6OCc6ccccc6)c5)nn4)cc3)oc3ccccc3c2=O)c1,75
14,O=C(/C=C/c1ccc(OCCCCc2cn(CCOCCOCCOc3ccc(-c4oc5ccccc5c(=O)c4OCc4ccccc4)cc3)nn2)cc1)c1ccccc1O,61
15,COc1cccc(COc2c(-c3ccc(OCCOCCn4cc(CCCCOc5ccc6c(=O)cc(-c7ccccc7)oc6c5)nn4)cc3)oc3ccccc3c2=O)c1,86
16,O=Cc1ccc(OCCCCc2cn(CCOCCOCCOc3ccc(-c4cc(=O)c5ccccc5o4)cc3)nn2)cc1,70
17,Cc1ccc(C(=O)/C=C/c2ccc(OCCCCc3cn(CCOCCOc4ccc5c(=O)cc(-c6ccccc6)oc5c4)nn3)cc2)c(O)c1,62
18,C#CCCCCOc1ccc(-c2cc(=O)c3cc(C)ccc3o2)cc1,88
19,O=c1cc(-c2ccccc2)oc2cc(OCCCc3cn(CCOCCOc4cccc(-c5oc6ccccc6c(=O)c5OCc5ccccc5)c4)nn3)ccc12,65
20,O=c1[nH]c(-c2ccc(OCCCc3cn(CCOc4cccc5c(=O)cc(-c6ccccc6)oc45)nn3)cc2)nc2ccccc12,67
21,Cc1ccc2oc(-c3ccc(OCCOCCOCCn4cc(CCCOc5ccc(-c6nc7ccccc7c(=O)[nH]6)cc5)nn4)cc3)cc(=O)c2c1,72

row,Structure (SMILES),Survival [%]
1,O=c1[nH]c(-c2ccc(OCCCc3cn(CCOCCOCCOc4ccc5c(=O)cc(-c6ccccc6)oc5c4)nn3)cc2)nc2ccccc12,60
2,O=c1cc(-c2ccc(OCCOCCn3cc(-c4ccc(-c5cn(CCOCCOc6ccc(-c7cc(=O)c8cc(F)ccc8o7)cc6)nn5)cc4)nn3)cc2)oc2ccc(F)cc12,77
3,O=C(/C=C/c1ccc(OCCCCc2cn(CCOCCOc3ccc4c(=O)cc(-c5ccccc5)oc4c3)nn2)cc1)c1ccccc1O,58
4,COc1cccc(COc2c(-c3ccc(OCCOCCn4cc(CCCCOc5ccc(/C=C/C(=O)c6ccccc6O)cc5)nn4)cc3)oc3ccccc3c2=O)c1,74
5,C#CCN1CCN(CC#C)CC1,81
6,COc1cccc(COc2c(-c3ccc(OCCCCc4cn(CCOc5cccc6c(=O)cc(-c7ccccc7)oc56)nn4)cc3)oc3ccccc3c2=O)c1,51
7,C#CCCCOc1ccc(-c2cc(=O)c3c(OCc4ccccc4)cc(OCOC)cc3o2)cc1,67
8,[N-]=[N+]=NCCOCCOc1ccc(-c2cc(=O)c3ccccc3o2)cc1,78
9,COc1cccc(COc2c(-c3ccc(OCCOCCn4cc(-c5ccc(-c6cn(CCOCCOc7ccc(-c8oc9ccccc9c(=O)c8OCc8cccc(OC)c8)cc7)nn6)cc5)nn4)cc3)oc3ccccc3c2=O)c1,88
10,O=C(/C=C/c1ccc(OCCCCc2cn(CCOCCOCCOc3ccc(-c4oc5ccccc5c(=O)c4OCc4ccccc4)cc3)nn2)cc1)c1ccc(F)cc1O,68
11,O=c1cc(-c2ccc(OCCCc3cn(CCOCCOCCOc4ccc(-c5cc(=O)c6ccccc6o5)cc4)nn3)cc2)oc2ccccc12,56
12,O=c1c(OCc2ccccc2)c(-c2cccc(OCCOCCn3cc(CN(Cc4cn(CCOCCOc5cccc(-c6oc7ccccc7c(=O)c6OCc6ccccc6)c5)nn4)Cc4cn(CCOCCOc5cccc(-c6oc7ccccc7c(=O)c6OCc6ccccc6)c5)nn4)nn3)c2)oc2ccccc12,91
13,O=c1cc(-c2ccccc2)oc2cc(OCCOCCOCCn3cc(CN4CCN(Cc5cn(CCOCCOCCOc6ccc7c(=O)cc(-c8ccccc8)oc7c6)nn5)CC4)nn3)ccc12,89
14,Cc1ccc(O)c(C(=O)/C=C/c2ccc(OCCCCc3cn(CCOCCOc4ccc5c(=O)cc(-c6ccccc6)oc5c4)nn3)cc2)c1,73
15,O=c1c(OCc2ccccc2)c(-c2ccc(OCCOCCn3cc(CN(Cc4ccccc4)Cc4cn(CCOCCOc5ccc(-c6oc7ccccc7c(=O)c6OCc6ccccc6)cc5)nn4)nn3)cc2)oc2ccccc12,62
16,O=c1cc(-c2ccccc2)oc2cc(OCCCc3cn(CCOCCOc4ccc(-c5cc(=O)c6cc(F)ccc6o5)cc4)nn3)ccc12,55
17,[N-]=[N+]=NCCOCCOCCOc1ccc(-c2cc(=O)c3ccccc3o2)cc1,85
18,C#CCNc1ccccc1,87
19,COc1cccc(COc2c(-c3ccc(OCCOCCn4cc(CCCCOc5ccc(/C=C/C(=O)c6cc(C)ccc6O)cc5)nn4)cc3)oc3ccccc3c2=O)c1,75
